CXCR6 inh: blocks human CXCR6 beta-arrestin recruitment; inhibition, % at 20 µM; CHO-K1 PathHunter CXCR6 beta-arrestin, luminescence; O00574; AID 602244; actives 0.36% (n = 360,000); in the data active means inhibition above about 34%, passing the limit was not always enough;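 further: antagonist mode with CXCL16 agonist at 10 nM final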
Target sequence (O00574 whole entry, looked up): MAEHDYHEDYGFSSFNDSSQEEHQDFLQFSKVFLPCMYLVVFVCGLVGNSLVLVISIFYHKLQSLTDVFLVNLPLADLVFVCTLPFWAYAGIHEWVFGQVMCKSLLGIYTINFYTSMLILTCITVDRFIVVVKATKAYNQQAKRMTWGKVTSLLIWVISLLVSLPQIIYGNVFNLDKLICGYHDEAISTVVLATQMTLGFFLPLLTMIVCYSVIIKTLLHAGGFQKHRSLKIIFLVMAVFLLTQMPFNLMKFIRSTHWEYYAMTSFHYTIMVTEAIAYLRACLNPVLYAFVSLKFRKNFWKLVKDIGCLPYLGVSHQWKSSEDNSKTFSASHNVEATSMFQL
APJ ag: APJ receptor agonism. P35414. CHO-K1 APJ PathHunter beta-arrestin, luminescence; 0% DMSO wells, 100% apelin. activation, % at 20 µM. actives 0.11% (n = 330,000). AID 2520;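 active means activation more than six SD over the plate average, tested at 20 µM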
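assay system = CHO-K1 APJ beta-arrestin complementation cell line | input = cell density 1000 per well | dosing = compound 20 µM once, DMSO 1% | timing = compound 90 min 25 °C, reagent 1 h | measured by = luminescence from split beta-galactosidase complementation, Galacton Star/Emerald II substrate | read-out basis = APJ agonist activity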
EBI2 antag: blocks human EBI2 receptor beta-arrestin signaling | P32249 | EBI2 beta-arrestin recruitment, luminescence, 7a,25-OHC stimulated | inhibition, % at 5 µM | actives 0.81% (n = 360,000) | AID 651636; in the data active means inhibition above about 38%;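 further: enzyme fragment complementation signal reports receptor beta-arrestin coupling in cells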
APJ antag: APJ receptor antagonism. CHO-K1 APJ beta-arrestin complementation, luminescence. actives 0.32% (n = 330,000). AID 2521. P35414. inhibition, % at 20 µM;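 active means inhibition above about 40% at 20 µM, limit read from the data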;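 further: cells challenged with 10 nM apelin-13 agonist together with compound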
CCR6 antag: antagonists of human CCR6 receptor | P51684 | CHO-K1 CCR6 PathHunter beta-arrestin, luminescence, CCL20-stimulated | inhibition, % at 20 µM | actives 0.49% (n = 340,000);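 active means compounds whose inhibition of the agonist-driven luminescence signal at 20 µM reaches about 50%, limit read from the data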;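 further: cells stimulated with CCL20 at 14 nM final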
Numbers stand for hits; - = inactive; . = not tested or not shown; ! = not active in a repeat. Compounds with a hit are over-represented: about 1.5% of the library has one in this group of screens.

SMILES | CXCR6 inh | APJ ag | EBI2 antag | APJ antag | CCR6 antag
Cc1ccc(C)c2sc(NC(=O)c3nc4ccccc4s3)nc12 | - | - | - | - | 51
CCOc1ccc(NC(=S)N(Cc2ccc(N(C)C)cc2)Cc2ccco2)cc1 | - | - | 44 | - | -
COc1ccc(NC(=S)NC(NC(=O)c2cccc3ccccc23)C(Cl)(Cl)Cl)c([N+](=O)[O-])c1 (stereo unspecified) | - | - | - | - | -
O=C(O)CCCCCN1C(=O)/C(=C/c2cn(-c3ccccc3)nc2-c2cccs2)SC1=S | - | . | - | . | -
Cc1ccc(Cl)cc1N1CCN(C(=O)c2cc3c(=O)n(C)c4ccccc4c3n2C)CC1 | - | 13 | - | - | -
COc1ccc(S(=O)(=O)Nc2ccccn2)cc1 | - | - | - | - | -
Fc1ccc(Oc2nc(-c3ccccc3)nnc2C(F)(F)F)cc1 | - | - | - | - | -
COc1cc(-n2nc(C)c3c2OC(N)=C(C#N)C3c2ccccc2)c(Cl)c(Br)c1O (stereo unspecified) | - | - | - | - | 70
CCCC(=O)N(C1CC(C)C(C#N)(C#N)C1(C#N)C#N)N(C)C (stereo unspecified) | 81 | - | - | - | 94
CC(C#N)Sc1ccc(S(=O)(=O)N(C)C2CCCCC2)cn1 (stereo unspecified) | - | - | - | - | -
Cc1ccc(NC(=O)c2ccc([N+](=O)[O-])o2)c(C)c1 | - | - | - | - | -
O=C(N/N=C/c1cccc2nccnc12)c1ccccc1O | - | - | - | - | 66
Cc1cc(C)n2c(=O)c3ccc(Cl)cc3nc2c1C#N | - | - | - | - | -
Cc1ccc(C(O)C(=O)c2ccco2)cc1 (stereo unspecified) | - | - | - | - | -
Nc1c(Cl)ncnc1N/N=C/c1ccccn1 | . | . | . | . | 50
COC(=O)[C@]1(Cc2ccccc2)N[C@H](CN(C)C(=O)c2ccccc2)[C@@H]2C(=O)N(Cc3ccccc3)C(=O)[C@@H]21 | - | - | - | - | -
CN1CCN(C2=C(Cl)C(=O)C(c3cnc(N4CCCCC4)s3)=C(Cl)C2=O)CC1 | - | - | - | - | 74
COc1ccc(CC(=O)Nc2cccc(-c3nnc(-c4cccc(C)c4)o3)c2)cc1OC | - | 24 | - | - | -
Cc1ccc(-n2sc3ccccc3c2=O)cc1S(=O)(=O)N1CCCCC1 | - | - | - | - | 55
CCOC(=O)N1CCN(C(C(=O)NC2CCCC2)c2cccc(OC)c2OC)CC1 (stereo unspecified) | . | . | - | . | .
COc1cccc(NC(=O)N2CCN(c3cccc(C)c3C)CC2)c1 | - | - | 78 | - | -
COc1ccc(NC(=O)N2CCc3ccccc3C2)c(OC)c1 | - | - | - | - | -
Cc1c(C(=O)O)sc(S(=O)(=O)N2CCN(C(=O)CC(C)c3ccccc3)CC2)c1C(=O)O (stereo unspecified) | - | . | - | . | -
CCOC(=O)C1NN=C(C(=O)c2ccccc2)C1c1ccc(Cl)cc1 (stereo unspecified) | - | - | - | 47 | -
CCN(CC)c1ccc2c(c1)oc(=O)c1c(Cl)cc(=O)oc12 | 60 | - | 62 | - | -
SMILES | CXCR6 inh | APJ ag | EBI2 antag | APJ antag | CCR6 antag
CC(NNC(=S)N1CCN(c2ccccn2)CC1)c1nccc2ccccc12 (stereo unspecified) | - | . | - | . | 64
N#C/C(=C/c1ccc(N2CCCCC2)o1)c1cccc(F)c1 | - | - | - | - | -
Cc1occc1C(=O)N1CCCC(N2CCN(c3cccc(Cl)c3)CC2)C1 (stereo unspecified) | - | - | - | - | -
CCC(=O)N1CCN(c2ccc(NC(=O)c3cc4ccccc4o3)cc2Cl)CC1 | - | - | - | - | -
CC(=O)Nc1ccc(NCC(=O)c2ccccc2)cc1 | 51 | - | - | - | -
O=C1NC(=Nc2ccccc2Cl)S/C1=C\c1cc([N+](=O)[O-])ccc1O | - | - | - | - | -
C[C@@H](C(=O)OCC(=O)c1ccccc1)N1C(=O)C2CCCCC2C1=O (stereo partly specified) | - | - | - | - | -
CCC1=NN(C(=O)c2ccc(Cl)cc2)C(O)(c2ccc(C)cc2)C1 (stereo unspecified) | - | - | - | - | 64
CC(=O)c1c(C(C)=O)c(C)n(-c2cccc([N+](=O)[O-])c2)c1C | - | - | - | - | -
NC(N)=N/N=C/c1cc([N+](=O)[O-])ccc1O | - | - | - | - | -
Cc1ccc2c(=O)cc(C(=O)NCc3ccccc3)oc2c1C | - | - | - | - | -
CS(=O)(=O)N(CC(=O)N1CCN(c2ccccc2)CC1)c1cc(C(F)(F)F)ccc1Cl | - | - | 46 | - | -
C=CC[C@@H](CC(=O)N(CCO)Cc1ccccc1)C(=O)N[C@H](COC(=O)[C@@H](CC=C)Cc1ccc(F)cc1)Cc1ccccc1 | - | - | - | - | -
Cc1ccccc1S(=O)(=O)NC(=O)C1(C)CCN1C(=O)c1cccc(F)c1 (stereo unspecified) | - | . | - | . | .
O=C1Nc2ccc(Br)cc2/C1=N\N=C\C1=C(N2CCOCC2)C(=C/c2ccccc2)/CC1 | 41 | . | - | . | 55
N#C/C(=C/c1ccc(N2CCCCCC2)o1)c1ccc(Cl)cc1 | - | - | 42 | - | -
O=C1C2C3C=CC(CO)(O3)C2C(=O)N1c1ccccc1-c1ccccc1 (stereo unspecified) | 57 | - | - | - | 102
O=C(N/N=C/c1cc(Cl)cc(Cl)c1O)c1ccncc1 | - | - | 68 | - | -
CCOc1cc(/C=C2\CN(C)C/C(=C\c3ccc(O)c(OCC)c3)C2=O)ccc1O | - | - | - | - | 57
CC(C)CCNS(=O)(=O)c1cc2c3c(c1)CCN3C(=O)CC2 | - | - | - | - | -
Cc1cc(C)nc(SCc2cc(=O)c(OC(=O)c3ccc(Cl)c([N+](=O)[O-])c3)co2)n1 | - | - | - | 58 | -
COc1ccc(CNC(=O)c2cc(S(=O)(=O)N3CCCCC3)ccc2Cl)cc1OC | - | - | - | - | -
N#CC1=C(N)C2=CCCC[C@H]2[C@H](c2ccccc2)C1(C#N)C#N | - | - | - | - | -
N#Cc1cc(N2CCCCC2)c([N+](=O)[O-])cc1C#N | - | - | - | - | -
O=C(N/N=C/c1cccc([N+](=O)[O-])c1O)c1cccs1 | - | - | - | - | 64
COc1ccc(Cn2c(C3CC3)nc3ccc(NC(=O)c4cccnc4)cc3c2=O)cc1 | - | - | 53 | - | -
O=C1c2ccccc2C(=O)N1OS(=O)(=O)c1ccc(F)cc1 | 58 | . | - | . | 70
C[C@H]1CN([C@@H](C)CO)C(=O)CCCn2cc(nn2)CO[C@@H]1CN(C)C(=O)Nc1ccc(N2CCCCC2)cc1 | - | . | - | . | .
N#C/C(=C\c1ccc(O)c([N+](=O)[O-])c1)c1nc2ccccc2s1 | - | . | - | . | -

Assay outcomes (PubChem BioAssay)
